# Data published in paper PMC6358549 (Molecular Metabolism, 2018).
# Read-outs that look alike come from different tables or passages of the source. No end group written: not given here.
# Assays:
# [1] = general statement in the discussion, no reference given; cited from earlier work
# [2] = test system: healthy human volunteers; conditions: cited from earlier work
# [3] = test system: rat GIPR; conditions: cited from earlier work
# [4] = target: T1, hGIPR (Homo sapiens, UniProt P48546); experiment: cAMP-response-element luciferase reporter gene assay, agonism at human GIPR; format: cell-based; conditions: Figure 5B
# T1 sequence (P48546 22-466): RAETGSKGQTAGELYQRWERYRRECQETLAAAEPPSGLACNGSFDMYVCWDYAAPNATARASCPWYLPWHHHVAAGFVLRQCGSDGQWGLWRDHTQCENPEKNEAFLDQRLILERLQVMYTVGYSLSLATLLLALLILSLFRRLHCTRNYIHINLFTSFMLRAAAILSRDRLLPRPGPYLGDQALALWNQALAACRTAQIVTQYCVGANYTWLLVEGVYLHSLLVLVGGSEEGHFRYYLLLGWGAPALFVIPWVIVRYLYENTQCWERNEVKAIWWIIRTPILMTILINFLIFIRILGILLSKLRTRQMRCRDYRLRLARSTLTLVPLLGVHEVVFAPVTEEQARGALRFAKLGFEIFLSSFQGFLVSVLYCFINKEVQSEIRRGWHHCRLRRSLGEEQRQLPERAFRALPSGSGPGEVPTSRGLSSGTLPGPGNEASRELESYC
# [5] = target: mouse glucagon receptor (GcgR) (Mus musculus, UniProt Q61606); experiment: luciferase reporter gene assay, antagonism at mouse glucagon receptor; format: cell-based; conditions: native hormone at EC90; Figure 5
# Chain of mouse glucagon receptor (GcgR) (Q61606 27-485): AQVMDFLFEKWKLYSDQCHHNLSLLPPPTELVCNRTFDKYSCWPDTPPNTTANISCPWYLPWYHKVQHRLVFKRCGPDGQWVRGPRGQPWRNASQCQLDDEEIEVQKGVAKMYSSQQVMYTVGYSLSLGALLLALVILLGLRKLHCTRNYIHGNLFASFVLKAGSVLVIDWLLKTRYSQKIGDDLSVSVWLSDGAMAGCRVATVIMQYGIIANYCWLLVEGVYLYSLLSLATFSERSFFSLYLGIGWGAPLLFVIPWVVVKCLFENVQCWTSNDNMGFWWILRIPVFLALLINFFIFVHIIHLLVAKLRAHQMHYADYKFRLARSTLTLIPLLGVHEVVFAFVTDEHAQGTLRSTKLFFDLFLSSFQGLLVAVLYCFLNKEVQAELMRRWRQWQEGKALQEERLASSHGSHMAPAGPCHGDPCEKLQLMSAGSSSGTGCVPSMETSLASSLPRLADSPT
# [6] = target: T2, mGIPR (Mus musculus, UniProt Q0P543); experiment: cAMP-response-element luciferase reporter gene assay, agonism at mouse GIPR; format: cell-based; conditions: Figure 5D
# T2 sequence (Q0P543 19-460): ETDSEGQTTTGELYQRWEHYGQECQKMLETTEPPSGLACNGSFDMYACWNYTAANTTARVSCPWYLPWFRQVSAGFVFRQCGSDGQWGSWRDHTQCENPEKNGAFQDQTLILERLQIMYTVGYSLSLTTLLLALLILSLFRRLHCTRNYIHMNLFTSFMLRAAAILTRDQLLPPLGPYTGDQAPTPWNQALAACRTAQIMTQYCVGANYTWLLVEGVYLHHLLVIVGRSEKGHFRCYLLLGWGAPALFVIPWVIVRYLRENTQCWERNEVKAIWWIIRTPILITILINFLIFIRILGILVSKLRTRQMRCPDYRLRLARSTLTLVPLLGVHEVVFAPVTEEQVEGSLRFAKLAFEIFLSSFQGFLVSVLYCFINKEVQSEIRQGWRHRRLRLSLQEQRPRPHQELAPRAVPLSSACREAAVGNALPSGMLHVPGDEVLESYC
# [7] = target: T1, hGIPR; experiment: luciferase reporter gene assay, antagonism at human GIPR; format: cell-based; conditions: co-incubated with native GIP at its EC50; 1% ovalbumin; Figure 5A
# Procedure, shortened: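 HEK293 or BHK cells overexpressing the human receptor with a CRE-linked firefly luciferase reporter were serum-deprived for 16 h. They were then incubated 5 h at 37 °C, 5% CO2 with native GIP at constant concentration plus serial dilutions of test compound. Luminescence was read after adding luciferase substrate. Each concentration was run in duplicate, and potency was fitted per experiment by non-linear three-parameter regression.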
# [8] = test system: DIO mice; experiment: body weight change on chronic treatment of DIO mice; format: in vivo, mouse
# [9] = target: T3, mouse GLP-1R (Mus musculus, UniProt O35659); experiment: luciferase reporter gene assay, antagonism at mouse GLP-1R; format: cell-based; conditions: native hormone at EC90; Figure 5E
# T3 sequence (O35659 22-463): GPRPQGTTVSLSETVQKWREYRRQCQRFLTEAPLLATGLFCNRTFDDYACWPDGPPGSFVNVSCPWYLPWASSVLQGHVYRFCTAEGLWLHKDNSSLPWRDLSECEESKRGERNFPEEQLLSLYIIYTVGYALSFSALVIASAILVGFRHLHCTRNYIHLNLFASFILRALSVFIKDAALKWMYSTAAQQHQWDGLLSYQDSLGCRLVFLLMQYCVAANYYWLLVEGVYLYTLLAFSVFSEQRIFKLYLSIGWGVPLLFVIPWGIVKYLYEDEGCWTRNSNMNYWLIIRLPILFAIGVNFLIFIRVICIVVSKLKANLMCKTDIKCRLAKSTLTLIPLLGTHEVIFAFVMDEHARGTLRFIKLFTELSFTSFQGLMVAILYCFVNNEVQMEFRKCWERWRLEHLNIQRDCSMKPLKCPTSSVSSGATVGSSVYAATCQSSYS
# [10] = aqueous solubility and aggregation; format: physicochemical; conditions: statement in the discussion, method not given
substance,measurement,setting,value
"Native, full-length GIP: native, full-length GIP",aggregation in liquid formulations,[1],prone to aggregation
same,aqueous solubility,[1],limited aqueous solubility
"hGIP (3–30)-NH2: peptide-based GIPR antagonist from the literature (EGTFISDYSIAMDKIHQQDFVNWLLAQK-NH2; UniProt P09681 54-81, looked up, fragment)",insulinotropic response to GIP co-infusion,[2],blocked a majority of the insulinotropic response
same,affinity for the rat GIPR relative to hGIPR,[3],substantially reduced affinity
hGIP(5–42) N^αAc K10[γEγE-C16] Arg18 [acyl GIPR antagonist],partial agonism at hGIPR,[4],did not exhibit any degree of partial agonism
same,cross-reactive antagonism to mouse glucagon receptor (GcgR),[5],did not demonstrate any cross-reactive antagonism
same,partial agonism at mGIPR,[6],did not exhibit any degree of partial agonism
same,hGIPR antagonism,[7],potent antagonism
same,change in body weight relative to vehicle controls,"[8]; daily sc 300 nmol/kg or 1 μmol/kg for ten days, N = 8",did not cause any measurable change in body weight
same,cross-reactive antagonism to mouse GLP-1R,[9],did not demonstrate any cross-reactive antagonism
same,aqueous solubility,[10],sufficient aqueous solubility
liraglutide [reference compound],body weight lowered by,"[8]; daily sc liraglutide 10 nmol/kg, Figure 5H",10.9%
